Molecular target: T1, Corticotropin-releasing factor receptor 1 (Rattus norvegicus, UniProt P35353)
T1 sequence (P35353 whole entry): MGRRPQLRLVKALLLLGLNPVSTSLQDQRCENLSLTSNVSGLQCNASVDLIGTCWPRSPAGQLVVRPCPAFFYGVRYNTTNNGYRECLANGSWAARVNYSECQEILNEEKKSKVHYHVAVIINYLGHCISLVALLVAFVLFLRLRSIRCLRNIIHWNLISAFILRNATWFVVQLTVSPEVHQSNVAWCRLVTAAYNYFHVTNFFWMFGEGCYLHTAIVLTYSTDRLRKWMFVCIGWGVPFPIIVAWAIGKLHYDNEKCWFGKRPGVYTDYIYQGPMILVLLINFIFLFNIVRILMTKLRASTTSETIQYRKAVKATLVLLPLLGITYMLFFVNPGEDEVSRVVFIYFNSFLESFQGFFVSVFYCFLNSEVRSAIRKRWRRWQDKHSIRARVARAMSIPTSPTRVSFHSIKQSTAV
Assay: Displacement of [125I]Tyr-o-CRF from CRF1 receptor in rat frontal cortex homogenates
Format: tissue-based
Summary of the method: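 Bound ligand collected by filtration on PEI-treated glass fiber filters and gamma counted. Nonspecific binding defined with 1 µM DMP696.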

| Compound | IC50 [nM] |
| --- | --- |
| CCCCN(CC)c1nc(C)nc2c1NCCN2c1ccc(OC)cc1C | 11.7 |
| CCCN(CCOC)c1cc(C)nc2c1NC(=O)CN2c1cc(OC)c(OC)cc1C | 43 |
| CCCN(CCOC)c1cc(C)nc2c1NCCN2c1cc(OC)c(OC)cc1C | 87 |
| CCCCN(CC)c1nc(C)nc2c1NC(=O)CN2c1ccc(C(C)=O)cc1C | 713 |
| CCCN(CCOC)c1nc(C)nc2c1NCCN2c1cc(OC)c(OC)cc1C | 210 |
| CCCCN(CC)c1cc(C)nc2c1NCCN2c1ccc(C(C)=O)cc1C | 8.2 |
| CCCCN(CC)c1nc(C)nc2c1NCCN2c1ccc(C(C)=O)cc1C | 172 |
| CCCCN(CC)c1cc(C)nc2c1NC(=O)CN2c1ccc(C#N)cc1C | 3.3 |
| CCCCN(CC)c1nc(C)nc2c1NC(=O)CN2c1ccc(OC)cc1C | 95 |
| CCCCN(CC)c1nc(C)nc2c1NCCN2c1ccc(C#N)cc1C | 102 |
| CCCCN(CC)c1cc(C)nc2c1NCCN2c1ccc(OC)nc1OC | 2.2 |
| CCCCN(CC)c1nc(C)nc2c1NC(=O)CN2c1ccc(OC)nc1OC | 60 |
| CCCCN(CC)c1nc(C)nc2c1NC(=O)CN2c1ccc(C#N)cc1C | 573 |
| CCCCN(CC)c1cc(C)nc2c1NCCN2c1ccc(OC)cc1C | 4.2 |
| CCCCN(CC)c1cc(C)nc2c1NC(=O)CN2c1ccc(C(C)=O)cc1C | 5.8 |
| CCCCN(CC)c1cc(C)nc2c1NCCN2c1ccc(C#N)cc1C | 3.5 |
| CCCCN(CC)c1nc(C)nc2c1NCCN2c1ccc(OC)nc1OC | 9.9 |
